Assay results as given in ChEMBL document CHEMBL3352256 (J Med Chem, 2014).

Tests used:
[1] = Inhibition of HTLV-1 protease; parameters: species or system Human T-cell leukemia virus type I
[2] = test system: Human T-cell leukemia virus type I; experiment: Inhibition of HTLV-1 protease at 80 uM using (RE(Edans)TKVLVVQPK(Dabsyl)R) substrate by fluorescence-based assay
Procedure, shortened: (§1)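 HTLV-1 PR (aspartic protease, homodimer) activity was measured in a fluorescence-based assay. Inhibitors were tested at 80, 40 and 8 μM, and the read-out was percent inhibition. A percentage efficiency index (PEI) was then calculated from the percent inhibition value and the molecular weight.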

[3] = test system: Human T-cell leukemia virus type I; experiment: Inhibition of HTLV-1 protease at 8 uM using (RE(Edans)TKVLVVQPK(Dabsyl)R) substrate by fluorescence-based assay; procedure, shortened: as §1
[4] = test system: Human T-cell leukemia virus type I; experiment: Inhibition of HTLV-1 protease at 40 uM using (RE(Edans)TKVLVVQPK(Dabsyl)R) substrate by fluorescence-based assay; procedure, shortened: as §1

Row | Structure (SMILES) | Ki [1] | inhibition [2] | inhibition [3] | inhibition [4]
1 | CC(C)(C)NC(=O)[C@@H]1C[C@@H]2CCCC[C@@H]2CN1C[C@@H](O)[C@H](Cc1ccccc1)NC(=O)[C@H](CC(N)=O)NC(=O)c1ccc2ccccc2n1 | > 20 µM | – | – | –
2 | Cc1c(O)cccc1C(=O)N[C@@H](CSc1ccccc1)[C@H](O)CN1C[C@H]2CCCC[C@H]2C[C@H]1C(=O)NC(C)(C)C | > 20 µM | – | – | –
3 | CC(C)(C)NC(=O)[C@@H]1CNCCN1C[C@@H](O)C[C@@H](Cc1ccccc1)C(=O)N[C@H]1c2ccccc2C[C@H]1O | – | 60.8% | 16.8% | 45.1%
4 | CC(C)CN(C[C@@H](O)[C@H](Cc1ccccc1)NC(=O)O[C@H]1CCOC1)S(=O)(=O)c1ccc(N)cc1 | > 20 µM | – | – | –
5 | CC(C)(C)NC(=O)[C@@H]1CN(Cc2cccnc2)CCN1C[C@@H](O)C[C@@H](Cc1ccccc1)C(=O)N[C@H]1c2ccccc2C[C@H]1O | 3.5 µM | 95.4% | 71.8% | 91.2%
